Experimental data taken from ChEMBL document CHEMBL1139768, “The discovery of potent, selective, and orally bioavailable hNK1 antagonists derived from pyrrolidine” (Bioorg Med Chem Lett, 2007).

Assays:
Substance-P receptor = Substance-P receptor (Homo sapiens, UniProt P25103); test: Displacement of [125I]-SP from human NK1 receptor expressed in CHO cells
Gerbillinae [1] = test: Inhibition of GR-73632-induced foot tapping in gerbils at 3 mg/kg, iv after 24 hrs; assay type: functional; conditions: for inhibition in vivo at 3 mg/kg: Gerbillinae, iv, 24 h; for Inhibition: 3 mg/kg
Gerbillinae [2] = test: Inhibition of GR-73632-induced foot tapping in gerbils at 6 mg/kg, iv after 24 hrs; assay type: functional
Gerbillinae [3] = test: Inhibition of GR-73632-induced foot tapping in gerbils at 1 mg/kg, iv; assay type: functional
Gerbillinae [4] = test: Inhibition of GR-73632-induced foot tapping in iv dosed gerbils after 24 hrs; assay type: functional; conditions: for ED50: Gerbillinae, iv, 24 h, read-out: ID50 (the source's name)
Gerbillinae [5] = test: Inhibition of GR-73632-induced foot tapping in iv dosed gerbils; assay type: functional; conditions: for ED50: Gerbillinae, iv, read-out: ID50 (the source's name)
Gerbillinae [6] = test: Inhibition of GR-73632-induced foot tapping in gerbils at 3 mg/kg, iv; assay type: functional
Gerbillinae [7] = test: Inhibition of GR-73632-induced foot tapping in gerbils at 2 mg/kg, iv; assay type: functional
[8] = Plasma clearance in rat; assay type: ADME, organism-based
[9] = Half life in rat; assay type: ADME, organism-based; conditions: in vivo
[10] = Oral bioavailability in dog; assay type: ADME, organism-based, Canis lupus familiaris; conditions: in vivo
[11] = Half life in rhesus monkey; assay type: ADME, organism-based, Macaca mulatta; conditions: in vivo
[12] = Volume of distribution in rhesus monkey; assay type: ADME, organism-based, Macaca mulatta; conditions: in vivo
Gerbillinae [13] = test: Inhibition of GR-73632-induced foot tapping in orally dosed gerbils after 4 hrs; conditions: po, read-out: ID50 (the source's name)
Cavia porcellus = test: Inhibition of separation-induced vocalizations in po dosed guinea pig after 4 hrs; assay type: functional; conditions: read-out: ID50 (the source's name)
Method in brief: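 Guinea pig pups were dosed orally, and separation-induced vocalizations were measured 4 h later. ID50 is given in mg/kg.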

[14] = Plasma clearance in rhesus monkey; assay type: ADME, organism-based, Macaca mulatta
[15] = Half life in dog; assay type: ADME, organism-based, Canis lupus familiaris; conditions: in vivo
[16] = Oral bioavailability in rat; assay type: ADME, organism-based; conditions: in vivo
[17] = Volume of distribution in rat; assay type: ADME, organism-based; conditions: in vivo
Substance-K receptor = biological target: T1, Substance-K receptor (Homo sapiens, UniProt P21452); test: Binding affinity to NK2 receptor
T1 sequence (P21452 whole entry): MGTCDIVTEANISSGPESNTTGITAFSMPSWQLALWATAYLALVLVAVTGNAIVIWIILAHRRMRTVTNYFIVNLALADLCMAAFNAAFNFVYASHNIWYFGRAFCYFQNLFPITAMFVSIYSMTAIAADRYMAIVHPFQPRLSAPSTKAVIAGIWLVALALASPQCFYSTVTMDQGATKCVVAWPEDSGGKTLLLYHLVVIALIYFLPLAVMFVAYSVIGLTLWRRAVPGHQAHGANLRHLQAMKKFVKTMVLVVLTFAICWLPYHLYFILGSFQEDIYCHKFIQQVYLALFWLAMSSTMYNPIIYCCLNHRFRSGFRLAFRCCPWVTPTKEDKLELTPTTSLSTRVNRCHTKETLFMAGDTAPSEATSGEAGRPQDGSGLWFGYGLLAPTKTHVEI

Gerbillinae [18] = test: Inhibition of GR-73632-induced foot tapping in orally dosed gerbils after 1 hr; conditions: po, read-out: ID50 (the source's name)
Neuromedin-K receptor = biological target: T2, Neuromedin-K receptor (Homo sapiens, UniProt P29371); test: Binding affinity to NK3 receptor
T2 sequence (P29371 whole entry): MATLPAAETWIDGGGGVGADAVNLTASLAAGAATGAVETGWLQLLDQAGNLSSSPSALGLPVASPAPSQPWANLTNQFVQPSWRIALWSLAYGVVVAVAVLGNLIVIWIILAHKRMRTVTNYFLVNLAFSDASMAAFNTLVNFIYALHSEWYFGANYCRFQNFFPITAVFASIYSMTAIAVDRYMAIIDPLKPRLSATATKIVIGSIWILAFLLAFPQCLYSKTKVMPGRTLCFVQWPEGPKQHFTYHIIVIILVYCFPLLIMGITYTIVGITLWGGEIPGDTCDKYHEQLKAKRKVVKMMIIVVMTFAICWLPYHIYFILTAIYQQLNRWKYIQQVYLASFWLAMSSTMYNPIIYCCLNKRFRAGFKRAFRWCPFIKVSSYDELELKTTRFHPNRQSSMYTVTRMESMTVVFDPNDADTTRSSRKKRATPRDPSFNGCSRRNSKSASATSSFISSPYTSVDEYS

[19] = Plasma clearance in dog; assay type: ADME, organism-based, Canis lupus familiaris
Rhesus monkey = test: Receptor occupancy at NK1 receptor in iv dosed rhesus monkey brain after 4 hrs; assay type: functional, Macaca mulatta
Method in brief: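 Rhesus macaques received a 4-h iv infusion. Brain NK1 receptor occupancy was measured by PET and related to plasma steady-state concentration to estimate 50% and 90% occupancy levels.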

[20] = Volume of distribution in dog; assay type: ADME, organism-based, Canis lupus familiaris; conditions: in vivo
[21] = Oral bioavailability in rhesus monkey; assay type: ADME, organism-based, Macaca mulatta; conditions: in vivo

Substance-P receptor, sequence (P25103 whole entry): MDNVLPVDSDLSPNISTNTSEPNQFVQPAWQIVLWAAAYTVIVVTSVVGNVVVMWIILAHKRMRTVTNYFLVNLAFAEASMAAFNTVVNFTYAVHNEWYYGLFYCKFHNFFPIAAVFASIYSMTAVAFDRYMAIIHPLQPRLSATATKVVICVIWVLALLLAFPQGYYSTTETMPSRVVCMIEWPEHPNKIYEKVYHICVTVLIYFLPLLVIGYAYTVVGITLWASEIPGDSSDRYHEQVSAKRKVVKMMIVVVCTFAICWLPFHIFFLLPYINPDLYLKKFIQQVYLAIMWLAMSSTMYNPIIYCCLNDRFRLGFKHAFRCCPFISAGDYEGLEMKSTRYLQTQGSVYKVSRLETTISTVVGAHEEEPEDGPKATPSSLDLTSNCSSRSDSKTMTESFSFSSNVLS

CC(=O)N1CCN(C(=O)N2C[C@@H](O[C@H](C)c3cc(C(F)(F)F)cc(C(F)(F)F)c3)[C@H](c3ccc(F)cc3)C2)CC1
IC50 (Substance-P receptor): 0.3 nM | inhibition in vivo at 3 mg/kg (Gerbillinae [1]): 57%

CC(=O)N1C[C@@H](O[C@H](C)c2cc(C(F)(F)F)cc(C(F)(F)F)c2)[C@H](c2ccc(F)cc2)C1
IC50 (Substance-P receptor): 0.07 nM | inhibition in vivo at 6 mg/kg (Gerbillinae [2]): 26%

CCNC(=O)N1C[C@@H](O[C@H](C)c2cc(C(F)(F)F)cc(C(F)(F)F)c2)[C@H](c2ccc(F)cc2)C1
IC50 (Substance-P receptor): 0.1 nM | inhibition in vivo at 1 mg/kg (Gerbillinae [3]): 61% | inhibition in vivo at 6 mg/kg (Gerbillinae [2]): 93% | ED50 (Gerbillinae [4]): 1 mg/kg

CC1CC(=O)C=C1N1C[C@@H](O[C@H](C)c2cc(C(F)(F)F)cc(C(F)(F)F)c2)[C@H](c2ccc(F)cc2)C1 (mixture of isomers)
IC50 (Substance-P receptor): 0.11 nM | inhibition in vivo at 3 mg/kg (Gerbillinae [1]): 79%

C[C@@H](O[C@@H]1CN(C(=O)N(C)C)C[C@H]1c1ccc(F)cc1)c1cc(C(F)(F)F)cc(C(F)(F)F)c1
IC50 (Substance-P receptor): 0.38 nM

C[C@@H](O[C@@H]1CN(C2=CC(=O)C(O)C2)C[C@H]1c1ccc(F)cc1)c1cc(C(F)(F)F)cc(C(F)(F)F)c1 (stereo in doubt)
IC50 (Substance-P receptor): 0.3 nM | ID50 (Gerbillinae [5]): 1.1 mg/kg | inhibition in vivo at 3 mg/kg (Gerbillinae [1]): 95% | ID50 (Gerbillinae [4]): 0.5 mg/kg

C[C@@H](O[C@@H]1CN(C2=CC(=O)CC2)C[C@H]1c1ccccc1)c1cc(C(F)(F)F)cc(C(F)(F)F)c1
IC50 (Substance-P receptor): 0.07 nM | ED50 (Gerbillinae [5]): 0.9 mg/kg | inhibition in vivo at 3 mg/kg (Gerbillinae [1]): 100% | inhibition in vivo at 3 mg/kg (Gerbillinae [6]): 100% | ED50 (Gerbillinae [4]): 1.1 mg/kg

Cc1cnc(C(=O)N2C[C@@H](O[C@H](C)c3cc(C(F)(F)F)cc(C(F)(F)F)c3)[C@H](c3ccc(F)cc3)C2)cn1
IC50 (Substance-P receptor): 0.12 nM | inhibition in vivo at 3 mg/kg (Gerbillinae [1]): 45%

C[C@@H](O[C@@H]1CN(C2=CC(=O)OC2)C[C@H]1c1ccc(F)cc1)c1cc(C(F)(F)F)cc(C(F)(F)F)c1
IC50 (Substance-P receptor): 0.16 nM | inhibition in vivo at 3 mg/kg (Gerbillinae [1]): 67%

CNC(=O)N1C[C@@H](O[C@H](C)c2cc(C(F)(F)F)cc(C(F)(F)F)c2)[C@H](c2ccc(F)cc2)C1
IC50 (Substance-P receptor): 0.11 nM | ED50 (Gerbillinae [5]): 1 mg/kg | inhibition in vivo at 6 mg/kg (Gerbillinae [2]): 77% | inhibition in vivo at 2 mg/kg (Gerbillinae [7]): 100% | ED50 (Gerbillinae [4]): 3 mg/kg

CC(C)NC(=O)N1C[C@@H](O[C@H](C)c2cc(C(F)(F)F)cc(C(F)(F)F)c2)[C@H](c2ccc(F)cc2)C1
IC50 (Substance-P receptor): 0.06 nM | inhibition in vivo at 1 mg/kg (Gerbillinae [3]): 64% | inhibition in vivo at 6 mg/kg (Gerbillinae [2]): 86% | ED50 (Gerbillinae [4]): 0.8 mg/kg

C[C@@H](O[C@@H]1CN(C(=O)[C@@H]2COC(=O)N2)C[C@H]1c1ccc(F)cc1)c1cc(C(F)(F)F)cc(C(F)(F)F)c1
IC50 (Substance-P receptor): 0.34 nM | inhibition in vivo at 3 mg/kg (Gerbillinae [1]): 13%

C[C@@H](O[C@@H]1CN(C2=CC(=O)C(O)C2)C[C@H]1c1ccc(F)cc1)c1cc(C(F)(F)F)cc(C(F)(F)F)c1 (single isomer, unassigned; diastereomer A)
IC50 (Substance-P receptor): 0.22 nM | ID50 (Gerbillinae [5]): 0.5 mg/kg | Inhibition (Gerbillinae [1]): 100% | inhibition in vivo at 3 mg/kg (Gerbillinae [6]): 100% | ED50 (Gerbillinae [4]): 0.7 mg/kg

C[C@@H](O[C@@H]1CN(C2=CC(=O)CC2)C[C@H]1c1ccc(F)cc1)c1cc(C(F)(F)F)cc(C(F)(F)F)c1
clearance [8]: 19.6 mL/min/kg | half-life [9]: 3.6 h | IC50 (Substance-P receptor): 0.11 nM | bioavailability [10]: 100% | ED50 (Gerbillinae [5]): 0.1 mg/kg | inhibition in vivo at 1 mg/kg (Gerbillinae [3]): 100% | half-life [11]: 5.7 h | Vd [12]: 2.3 L/kg | ED50 (Gerbillinae [13]): 0.25 mg/kg | ED50 (Cavia porcellus): 0.17 mg/kg | clearance [14]: 4.5 mL/min/kg | half-life [15]: 20 h | bioavailability [16]: 100% | inhibition in vivo at 3 mg/kg (Gerbillinae [1]): 100% | Vd [17]: 6.2 L/kg | IC50 (Substance-K receptor): 1730 nM | ED50 (Gerbillinae [18]): 0.9 mg/kg | IC50 (Neuromedin-K receptor): > 3000 nM | clearance [19]: 1 mL/min/kg | ED50 (Gerbillinae [4]): 0.045 mg/kg | Occ50 (Rhesus monkey): 33 ng/mL | Occ90 (Rhesus monkey): 300 ng/mL | Vd [20]: 1.6 L/kg | bioavailability [21]: 68%

CC1CC(N2C[C@@H](O[C@H](C)c3cc(C(F)(F)F)cc(C(F)(F)F)c3)[C@H](c3ccc(F)cc3)C2)=CC1=O (single isomer, unassigned; diastereomer A)
IC50 (Substance-P receptor): 0.16 nM | Inhibition (Gerbillinae [1]): 85%

C[C@@H](O[C@@H]1CN(C2=CC(=O)C(C)(C)CC2)C[C@H]1c1ccccc1)c1cc(C(F)(F)F)cc(C(F)(F)F)c1
IC50 (Substance-P receptor): 0.18 nM | inhibition in vivo at 3 mg/kg (Gerbillinae [1]): 12%
